Data set [1] concerns Mus musculus. Description: Percent reduction in blood glucose is evaluated in db/db mice for euglycemic and hypolipidemic activities at a dose of 100 mg/kg.
The subject of data set [2] is Mus musculus. Description: Percent reduction in triglyceride (TG) after 9 days of dosing in db/db is evaluated in mice for euglycemic and hypolipidemic activities at a dose of 100 mg/kg.
Data set [3] deals with Mus musculus. Description: Percent reduction in blood glucose is evaluated in db/db mice for euglycemic and hypolipidemic activities at a dose of 200 mg/kg.
The subject of data set [4] is Mus musculus. Kind of data set: Percent reduction in triglyceride (TG) after 9 days of dosing in db/db is evaluated in mice for euglycemic and hypolipidemic activities.
Data set [5] relates to Mus musculus. Description: Percent reduction in blood glucose is evaluated in db/db mice for euglycemic and hypolipidemic activities at a dose of 10 mg/kg.
Data set [6] has as its system Mus musculus. Kind of data set: Percent reduction in triglyceride (TG) after 9 days of dosing in db/db is evaluated in mice for euglycemic and hypolipidemic activities at a dose of 10 mg/kg.
The subject of data set [7] is Mus musculus. Description: Percent reduction in triglyceride (TG) after 9 days of dosing in db/db is evaluated in mice for euglycemic and hypolipidemic activities at a dose of 200 mg/kg.
Data set [8] can be described thus: Ratio between level in subcutaneous fat to that of the level in plasma. The format is ADME. Put shortly:
(§1)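 Wistar rats, two per drug, given 10 mg/kg orally and sacrificed at plasma tmax. Blood/plasma drawn just before sacrifice. Tissues perfused with phosphate buffer pH 5.8 and homogenized 1:4 in buffer. Drug measured by HPLC and reported as µg/g wet tissue. Ratios are tissue over plasma.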

A short description of data set [9]: Pharmacokinetic parameter (tmax(h)) was evaluated at 10 mg/kg (p.o.) in Wistar rats. Type of data set: ADME, organism-based. Further details: dose 10 mg/kg, route oral. Particulars: rat, in vivo, po. In outline: (§2)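 Wistar rats (175-200 g), fasted 12 h, water free, fed 3 h post-dose. Single 10 mg/kg oral dose as 0.5% CMC suspension. Orbital sinus blood taken at 0, 0.5, 1, 2, 3, 5, 8, 12 and 24 h. Plasma assayed by reverse-phase C18 HPLC with fluorescence detection. Noncompartmental analysis gave AUC0-∞, Kel, t1/2, Cmax and tmax.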

A short description of data set [10]: Ratio between level in liver to that of the level in plasma. The format is ADME, tissue-based. In outline:
as §1

Data set [11] in a line: Pharmacokinetic parameter (Cmax) was evaluated at 10 mg/kg (p.o.) in Wistar rats. The format is ADME, organism-based. Also noted: dose 10 mg/kg, route oral. Particulars: rat, in vivo, po. In outline: as §2
The test system of data set [12] is Rattus norvegicus. Kind of data set: Tissue level at 10 mg/kg/po in wistar rats in subcutaneous fat. The format is ADME, organism-based. Particulars: in vivo. Put shortly:
as §1

The nature of data set [13]: Ratio between level in blood to that of the level in plasma. Type of data set: ADME. Put shortly: as §1
Data set [14] can be described thus: Ratio between level in brown fat to that of the level in plasma. The format is ADME. In outline: as §1
A short description of data set [15]: Pharmacokinetic parameter [Kel(1/h)] was evaluated at 10 mg/kg (p.o.) in Wistar rats. The format is ADME, organism-based. Further details: dose 10 mg/kg, route oral. Particulars: rat, in vivo, po. Put shortly: as §2
The nature of data set [16]: Ratio between level in skeletal muscle to that of the level in plasma. Type of data set: ADME. Put shortly: as §1
For data set [17], the system named is Rattus norvegicus. Description: Tissue level at 10 mg/kg/po in wistar rats in heart. Type of data set: ADME, organism-based. Particulars: in vivo. Put shortly:
as §1

The test system of data set [18] is Rattus norvegicus. Description: Tissue level at 10 mg/kg/po in wistar rats in brown fat. Type of data set: ADME, organism-based. Particulars: in vivo. In outline: as §1
Data set [19] in a line: Pharmacokinetic parameter [area under curve (AUC)] was evaluated at 10 mg/kg (p.o.) in Wistar rats. The format is ADME, organism-based. Further details: dose 10 mg/kg, route oral. Particulars: rat, in vivo, po. Put shortly: as §2
Data set [20] concerns Rattus norvegicus. Description: Tissue level at 10 mg/kg/po in wistar rats in blood. Type of data set: ADME, organism-based. Particulars: in vivo. Put shortly: as §1
The subject of data set [21] is Rattus norvegicus. Kind of data set: Tissue level at 10 mg/kg/po in wistar rats in skeletal muscle. The format is ADME, organism-based. Particulars: in vivo. In outline:
as §1

Data set [22] is described as follows: Ratio between level in heart to that of the level in plasma. Type of data set: ADME. In outline:
as §1

The subject of data set [23] is Rattus norvegicus. Kind of data set: Tissue level at 10 mg/kg/po in wistar rats in plasma. The format is ADME, organism-based. Particulars: in vivo. Put shortly: as §1
In data set [24] the test system is Rattus norvegicus. Kind of data set: Tissue level at 10 mg/kg/po in wistar rats in liver. Type of data set: ADME, organism-based. Particulars: in vivo. Put shortly:
as §1

Data set [25] is described as follows: Pharmacokinetic parameter (half-life) was evaluated at 10 mg/kg (p.o.) in Wistar rats. Type of data set: ADME, organism-based. Particulars: rat, in vivo, po. Further details: dose 10 mg/kg, route oral. In outline: as §2
Data set [26] can be described thus: Pharmacokinetic Parameter (half-life) was evaluated at 10 mg/kg (p.o.) in Wistar rats. Particulars: rat, in vivo, po. Further details: dose 10 mg/kg, route oral. Type of data set: ADME, organism-based. Put shortly:
as §2

Data set [27] in a line: Pharmacokinetic Parameter [Area under curve (AUC)] was evaluated at 10 mg/kg (p.o.) in Wistar rats. Type of data set: ADME, organism-based. Also noted: dose 10 mg/kg, route oral. Particulars: rat, in vivo, po. In outline:
as §2

The nature of data set [28]: Pharmacokinetic Parameter [tmax(h)] was evaluated at 10 mg/kg (p.o.) in Wistar rats. Type of data set: ADME, organism-based. Also noted: dose 10 mg/kg, route oral. Particulars: rat, in vivo, po. Put shortly:
as §2

Data set [29] can be described thus: Pharmacokinetic Parameter [Kel(1/h)] was evaluated at 10 mg/kg (p.o.) in Wistar rats. The format is ADME, organism-based. Also noted: dose 10 mg/kg, route oral. Particulars: rat, in vivo, po. Put shortly:
as §2

Data set [30] can be described thus: Pharmacokinetic Parameter (Cmax) was evaluated at 10 mg/kg (p.o.) in Wistar rats. Type of data set: ADME, organism-based. Also noted: dose 10 mg/kg, route oral. Particulars: rat, in vivo, po. In outline:
as §2

From ChEMBL document CHEMBL1131213, “Novel euglycemic and hypolipidemic agents. 1” (J Med Chem, 1998) come the findings set out here.

For `O=C1NC(=O)C(Cc2ccc(OCCn3c4ccccc4c4ccccc43)cc2)S1` (stereo unspecified), the Reduction is listed as 0% in [1] and 21% in data set [2].

Take `O=C1NC(=O)/C(=C/c2ccc(OCCn3ccc4ccccc43)cc2)S1`: the Reduction in data set [3] stood at 33%; in data set [4], 37%.

For the molecule `CN(CCOc1ccc(/C=C2\SC(=O)NC2=O)cc1)c1ccccn1`, the Reduction in [1] is 56%; in [5], 56%; in data set [2], 32%; in [6], 32%.

In the case of `O=C1NC(=O)/C(=C/c2ccc(OCCN3CCc4ccccc43)cc2)S1`, the Reduction in data set [3] is given as 61%; in data set [7], 83%.

Turning to `O=C1NC(=O)/C(=C\c2ccc(OCCn3c4ccccc4c4ccccc43)cc2)S1`, the Reduction in data set [1] was 0%; in [2] it was 44%.

On to `Cc1c(C)n(CCOc2ccc(/C=C3\SC(=O)NC3=O)cc2)c2ccccc12`, for which the values for the Reduction in [3] and in data set [7] were 40% and 2%, respectively.

For `O=C1NC(=O)C(Cc2ccc(OCCn3ccc4ccccc43)cc2)S1` (stereo unspecified), the Reduction came out at 74% in data set [1] and 77% in [2]. In addition, the Kp stood at 0.13 in [8]; 0.85 in data set [10]; 0.1 in [14]; 0.07 in data set [16]; 0.21 in [22]. Further, in [9], the Tmax was determined as 3.67 h. The molecule also registered a Cmax in data set [11] of 14500 ng/mL. Further, the Concentration in data set [12] was 1.5 µg/g; in data set [17], 2.45 µg/g; in [18], 1.23 µg/g; in [20], 7240 ng/mL; in [21] it was 0.85 µg/g; in data set [23], 11800 ng/mL. In addition, the Concentration in data set [24] was 10.01 µg/g. In data set [13], the blood plasma ratio was 0.62. This molecule showed a k el in data set [15] of 6.94e-05 s⁻¹. In data set [19], this molecule showed an AUC of 129000 ng·h/mL. Moreover, the half-life in data set [25] was 3.28 h.

In the case of `O=C1NC(=O)/C(=C/c2ccc(OCCn3c(C(=O)O)cc4ccccc43)cc2)S1`, the Reduction was 12% in [3] and 0% in [7].

For `O=C1NC(=O)/C(=C/c2ccc(OCCn3ccc4cc(Cl)ccc43)cc2)S1`, the results for the Reduction in [3] and in [7] were 39% and 11%, respectively.

As for `O=C1NC(=O)C(Cc2ccc(OCCN3CCc4ccccc43)cc2)S1` (stereo unspecified), the figures for the Reduction in data set [3] and in data set [7] were 33% and 79%, respectively.

Turning to `COC(=O)C(N)Cc1cn(CCOc2ccc(/C=C3\SC(=O)NC3=O)cc2)c2ccccc12` (stereo unspecified), the Reduction in data set [1] was 27%; in data set [2] it was 64%.

As to `CCOC(=O)c1cc2ccccc2n1CCOc1ccc(/C=C2\SC(=O)NC2=O)cc1`, the results for the Reduction in data set [3] and in [7] were 0% and 13%, respectively.

Take `O=C1NC(=O)/C(=C/c2ccc(OCCn3cnc4ccccc43)cc2)S1`: the Reduction in data set [3] is on record as 33%; in data set [7], 76%.

On to `O=C1NC(=O)/C(=C/c2ccc(OCCn3ccc4cccnc43)cc2)S1`, for which the Reduction in [3] turned out to be 36%; in data set [7] it was 79%.

On to `O=C1NC(=O)/C(=C/c2ccc(OCCn3ccnc3)cc2)S1`, for which the Reduction in [3] is listed as 13%; in data set [7], 72%.

Take `O=C1NC(=O)C(Cc2ccc(OCCn3ccc4cccnc43)cc2)S1` (stereo unspecified): the Reduction in data set [3] is 33%; in [7], 74%.

Turning to `Cc1cc2ccccc2n1CCOc1ccc(/C=C2\SC(=O)NC2=O)cc1`, the results for the Reduction in data set [3] and in [7] were 16% and 41%, respectively.

As to `CN(CCOc1ccc(CC2SC(=O)NC2=O)cc1)c1ccccn1.O=C(O)/C=C\C(=O)O` (stereo unspecified) [ROSIGLITAZONE MALEATE], the half-life in [26] is 1.02 h. The Kp in data set [8] came out at 0.53; in [10] it was 0.4; in data set [14], 0.08; in data set [16], 0.03; in data set [22] it was 0.06. In addition, the Reduction in data set [5] is recorded as 55%; in [4], 37%. In data set [27], this molecule displayed an AUC of 59200 ng·h/mL. The Concentration in data set [12] turned out to be 14.32 µg/g; in data set [17] it was 1.63 µg/g; in [18] it was 2.1 µg/g; in data set [20] it was 13800 ng/mL; in data set [21] it was 0.87 µg/g; in data set [23] it was 27200 ng/mL. In addition, the Concentration in data set [24] was 10.9 µg/g. In addition, the blood plasma ratio in data set [13] was 0.51. Besides, the Tmax in [28] came out at 0.5 h. Besides, in data set [29], the k el was 0.0002 s⁻¹. Besides, the Cmax in data set [30] came out at 29400 ng/mL.

`CN(CCOc1ccc(CC2SC(=O)NC2=O)cc1)c1ccccn1` (stereo unspecified) [ROSIGLITAZONE]: the Reduction worked out at 71% in data set [1]; 100% in data set [5]; 67% in data set [3]; 46% in data set [2]; 55% in [7]; 46% in [6].

Take `Cc1c(C)c2c(c(C)c1O)CCC(C)(COc1ccc(CC3SC(=O)NC3=O)cc1)O2` (stereo unspecified) [TROGLITAZONE]: the Reduction in data set [5] is recorded as 41%.
